# FN deposition inh: inhibitors of fibronectin matrix deposition, primary screen, AH1F cells, Alexa488-fibronectin fluorescence, plate reader. AH1F fibroblasts, overnight. inhibition, % at 12.6 µM. actives 0.086% (n = 350,000). AID 743247, 2014;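 active = mean inhibition across replicates of 30% or more, regardless of how many single replicates reach that level; inconclusive = mean under 30% yet at least half of replicates reach 30%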;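 also: positive control wells lacked labelled fibronectin entirely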
#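 Assay system: AH1F fibroblast monolayer, labelled fibronectin deposition. Amount: 10000 cells per well. Also added: labelled fibronectin 24 nM. Compound: single-point pinned compound. Incubation: cell attachment 1 h, compound and FN exposure overnight. Detection: fluorescence after three HBSS washes, excitation 485 nm, emission 525 nm. Read-out: inhibition of fibronectin deposition signal.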
# FGF22 binding: binders of human FGF22 protein, primary screen, FGF22 synaptogenesis inhibitor project, biophysical, thermal shift, single point; AID 651658, 2012; actives 1.5% (n = 340,000); recombinant FGF22 thermal shift, SYPRO orange fluorescence; percent of sucrose octasulfate shift, DMSO zero; activity (Tm shift, normalised), % at 9.99 µM;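 active = mean Tm shift, scaled 0 neutral to 100 positive control, at about 1.3% or above, every replicate too, limit read from the data; inconclusive = no clear call, values can overlap the other calls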
# Target sequence (Q9HCT0 whole entry, looked up): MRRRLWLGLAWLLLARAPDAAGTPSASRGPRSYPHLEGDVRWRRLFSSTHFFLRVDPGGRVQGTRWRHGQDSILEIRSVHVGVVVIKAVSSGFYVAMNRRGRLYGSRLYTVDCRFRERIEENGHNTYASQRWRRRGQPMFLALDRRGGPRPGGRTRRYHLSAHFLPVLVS
# ARNT TACC3 PPI: disruptors of ARNT/TACC3 protein interaction, primary screen, biochemical, AlphaScreen, single concentration. AlphaScreen His-ARNT PAS-B/GST-TACC3 binding, luminescence; TACC3 fragment carries E629A point mutation. inhibition, % at 9.99 µM. actives 0.66% (n = 390,000). AID 623870, 2012;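 active = mean inhibition of replicates at least 50% and at least half of replicates each reaching 50%; inconclusive = half or more replicates reach 50% but mean below 50%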;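 also: 0% = complete ARNT plus TACC3 wells and 100% = ARNT alone without TACC3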
# SIRT5 inh: SIRT5 desuccinylase inhibitors, primary screen, biochemical, fluorescence imaging, single point, set 5; NAD-dependent protein deacylase sirtuin-5, mitochondrial (Homo sapiens), Q9NXA8; Purified SirT5, succinyl-peptide AMC, trypsin-coupled fluorescence; inhibition, % at 15 µM; actives 1.1% (n = 330,000); in the data active = inhibition above about 15%; inconclusive = no clear call, values can overlap the other calls
# Target sequence (Q9NXA8 whole entry, looked up): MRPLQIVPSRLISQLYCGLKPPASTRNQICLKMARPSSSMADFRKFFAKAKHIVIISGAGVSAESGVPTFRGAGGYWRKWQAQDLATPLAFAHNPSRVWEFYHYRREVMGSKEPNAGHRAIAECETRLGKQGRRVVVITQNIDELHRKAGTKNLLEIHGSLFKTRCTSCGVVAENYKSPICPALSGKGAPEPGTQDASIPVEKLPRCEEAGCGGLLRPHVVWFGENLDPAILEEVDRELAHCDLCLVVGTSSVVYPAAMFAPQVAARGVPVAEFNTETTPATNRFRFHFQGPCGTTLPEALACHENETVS
# DENV2 CPE: inhibitors of DENV2 cytopathic effect, primary screen, cell-based, plate reader, single concentration; DENV2-infected cells, cytopathic effect rescue; CPE inhibition, % at 9.99 µM; actives 1.7% (n = 350,000); AID 651640, 2012; in the data active = CPE inhibition above about 20%, passing the limit was not always enough; inconclusive = no clear call, values can overlap the other calls; tested in BHK-21 cells;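 also: 0% = median of neutral control wells and 100% = median of positive control wells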
# Xi reactivation: activators of inactive X chromosome reactivation, primary screen, imaging, XiGFP fibroblasts, GFP high-content imaging, set 2. XiGFP mouse fibroblasts, % GFP-positive cells imaging, 3 d; cells co-treated with 5-aza-dC sensitizer; scaled so ellipticine positive control = 100%. actives 0.055% (n = 360,000). activation, % at 7.58 µM;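 active = mean normalized replicate activation at least 10% and every replicate at or above 10%; inconclusive = only one of the two criteria met; inactive = mean below 10% and not all replicates reach 10%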;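 also: 0% = median of on-plate neutral control wells and 100% = ellipticine 6 µM median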
#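 Assay system – SV40-immortalized XiGFP fibroblast cells, line 68-5-11 · Buffer or medium – DMEM supplemented with 5-aza-dC as sensitizing agent · Dosing – one concentration, pinned · Benchmarks – positive control ellipticine, 6 µM final · Times – 3 days compound exposure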
# An asterisk follows results filed as active; ? = inconclusive; / = not tested or not shown. A selection: hits, their analogues and other compounds. The true share with any hit is near 3.8%.
SMILES,FN deposition inh,FGF22 binding,ARNT TACC3 PPI,SIRT5 inh,DENV2 CPE,Xi reactivation
O=C(O)C1C(c2ccccc2)c2ccccc2C(O)C1CO (configuration not stated),7,43*,/,/,?,0
C/C(=N\NC(=O)c1ccccc1O)c1ccc(NC(=O)c2ccccc2)cc1,-2,0,3,0,117*,0
COc1ccccc1C(CC(=O)c1ccccc1)CC(=O)c1ccccc1,/,0,-2,3,-7,0
COc1ccc(/C=C/C(=O)NC(=S)NCC2CCCO2)cc1 (configuration not stated),/,44*,-26,2,1,0
C[C@@H]1CCCCO[C@H](CN(C)C(=O)CCC(F)(F)F)[C@@H](C)CN([C@@H](C)CO)C(=O)c2cc(NC(=O)CCCCCC(=O)Nc3ccccc3N)ccc2O1,/,0,6,/,-2,0
OC(c1ccc(F)cc1)c1ncc(-c2cccc3ccccc23)[nH]1 (configuration not stated),11,0,/,-6,1,0
CCCC#Cc1ccc2c(c1)O[C@H](CN(C)C(=O)C1CCC1)[C@H](C)CN([C@H](C)CO)S2(=O)=O,-10,0,5,1,36*,0
COc1cc(NC(=O)Cc2c(C(=O)O)n(C)c3ccccc23)cc(OC)c1OC,4,43*,-5,0,-4,0
CCOC(=O)C1CCN(C(=O)c2ccc3c(=O)n4nc(Nc5cc(C)ccc5C)sc4nc3c2)CC1,3,0,9,9,-4,0
O=C(Nc1ccc(N2CCN(C(=O)c3ccco3)CC2)cc1)c1ccc(F)cc1,2,/,-4,/,/,/
C/C=C/c1ccc([C@@H]2[C@H]3CN(C(=O)Nc4cccc(OC)c4)CC(=O)N3[C@H]2CO)cc1,-9,0,/,2,-2,0
Cc1nc(S/C(=C/c2ccc(OCc3ccc(C(=O)O)cc3)cc2)C(=O)O)n[nH]1,-6,1.5*,9,6,-1,0
O=C(c1ccc(F)cc1)N1CC(=O)N2[C@@H](CO)[C@@H](c3ccc(C#CC4CC4)cc3)[C@@H]2C1,8,/,/,3,18,0
CN(Cc1ccccc1)C(=O)c1cccc(NC(=O)Cc2ccc(NC(=O)C3CCCN(C(=O)CCc4ccccc4)C3)cc2)c1 (configuration not stated),4,0,-5,-3,64*,0
CCN(CC)c1ccc(/C=N/N2C(=O)c3ccccc3C2=O)cc1,-2,/,0,/,/,2
COc1ccc(CNC(=O)C[C@H]2CC[C@H]3[C@H](COc4ccc(NC(=O)C5CC5)cc4C(=O)N3C)O2)cc1,-18,0,12,4,-2,0
C=CCOc1ccc(C[C@H](N)C(=O)NC[C@H]2O[C@@H](n3ccc(N)nc3=O)[C@H](O)[C@@H]2O)cc1,-8,43*,/,/,?,0
CSc1ncc(S(=O)(=O)c2ccccc2)c(=O)[nH]1,-24,0,-1,20*,10,0
C=CCOC(=O)[C@H]1[C@@H]2C(=O)O[C@@H](c3ccccc3)[C@@H](c3ccccc3)N2[C@@H](c2ccc(OCCOC(=O)[C@@H]3C[C@@H]4C(=O)N[C@@H](Cc5ccccc5)C(=O)N4[C@@H]3c3ccc(O)cc3)cc2)[C@]12C(=O)Nc1ccc(I)cc12,/,0,8,-3,10,/
COc1cc(CNCCc2c[nH]c3ccccc23)cc(Cl)c1OCC(N)=O,-3,44*,2,2,-1,0
COc1ccc(S(=O)(=O)N2CCOC23CCN(S(C)(=O)=O)CC3)cc1,0,0,-1,1,-8,0
COCC(=O)Nc1ccc2c(c1)C(=O)N(C)C[C@H](OC)[C@@H](C)CN(CCC(F)(F)F)[C@@H](C)CO2,2,0,-5,-11,-7,0
CSc1nc(C)cc(OCC(=O)N/N=C/c2ccccc2O)n1,14,/,49*,/,/,0
COc1ccc(NC(=O)N(C)C[C@H]2Oc3ccc(NS(=O)(=O)c4cn(C)cn4)cc3CC(=O)N([C@@H](C)CO)C[C@@H]2C)cc1,-9,0,4,4,-3,0
COc1ccccc1CC(=O)c1ccccc1OC,2,43*,2,/,-1,0
SMILES,FN deposition inh,FGF22 binding,ARNT TACC3 PPI,SIRT5 inh,DENV2 CPE,Xi reactivation
C[C@H](CO)N1C[C@H](C)[C@H](CN(C)S(=O)(=O)c2ccc(Cl)cc2)OCCCC[C@H](C)Oc2ccc(NC(=O)c3ccccc3)cc2C1=O,/,0,-18,-4,21*,-1
COc1ccccc1C(CC(=O)c1ccccc1)C(=O)c1ccccc1 (configuration not stated),/,0,/,17*,2,0
F[B-](F)(F)COc1ccccc1,-2,0,-8,-1,36*,0
CC1CCC(NC(=O)CN(C)S(=O)(=O)c2cnc[nH]2)CC1 (configuration not stated),-10,0,-1,-4,1,0
O=[N+]([O-])c1ccc(COc2ccccc2CN2CCCC2)cc1,-6,0,19,-1,2,0
O=C(c1cccnc1)C1Cc2ccccc2C1=O (configuration not stated),5,0,2,0,49*,0
CCc1c(-c2ccccc2F)ncn1Cc1cccc(-c2ccccc2)c1,-4,0,/,-3,59*,/
COc1cccc(C2NC(=S)NC(C)=C2C(C)=O)c1 (configuration not stated),-6,0,/,2,57*,0
C[C@@H]1CN([C@@H](C)CO)C(=O)c2cc(C#CCN(C)C)cnc2O[C@@H]1CN(C)Cc1ccccc1,-6,0,-4,-2,9,-1
O=C1CN(S(=O)(=O)Cc2ccccc2)C[C@H]2[C@@H](c3ccc(C#Cc4cccnc4)cc3)[C@@H](CO)N12,/,/,/,2,-1,0
O=C(NCC[C@H]1CC[C@H](NS(=O)(=O)c2ccc(Oc3ccccc3)cc2)[C@@H](CO)O1)C1CC1,2,0,-5,2,85*,1
CN(C)CC#Cc1ccc([C@@H]2[C@@H](CO)N3CCCCN(S(=O)(=O)c4ccccc4F)C[C@@H]23)cc1,/,0,0,0,-10,0
O=C(C[C@@H]1C=C[C@@H](NC(=O)c2ccncc2)[C@@H](CO)O1)NCC1CC1,-9,0,-2,-4,1,0
CC(C)C#Cc1ccc([C@H]2[C@H](CO)N3CCCCN(S(=O)(=O)Cc4ccccc4)C[C@@H]23)cc1,/,/,17,/,/,0

# Source: PubChem BioAssay (Broad Institute)
